Test results as given in ChEMBL document CHEMBL4020747, “Drug-like property-driven optimization of 4-substituted 1,5-diarylanilines as potent HIV-1 non-nucleoside reverse transcriptase inhibitors against rilpivirine-resistant mutant virus” (Bioorg Med Chem Lett, 2017).
Values after ≈ are worked out from the molar mass of the structure shown.

Assays:
[1] = Inhibition of wild type HIV1 NL4-3 reverse transcriptase infected in human TZM-b1 cells after 2 days by bright Glo-luciferase reporter gene assay; format: cell-based; conditions: Human immunodeficiency virus 1, NL4-3, TZM-b1, 48 h
Summary of the method: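 Anti-HIV activity against HIV-1 NL4-3 replication in TZM-bl cells, read out by luciferase gene expression. EC50 values from at least three experiments (n = 3). Top test concentration 100 ng/mL for the newly made series.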

Liver [2] = experiment: (§1) Half life in human liver microsomes at 1 uM pretreated up to 45 mins followed by NADPH addition by LC/MS/MS analysis; format: ADME, microsome; conditions: microsomes, 1 µM
Summary of the method: (§2)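 Remaining parent was quantified by LC/MS/MS at several time points to give t1/2 (min). Data from at least two experiments in parallel.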

[3] = Octanol-water partition coefficient, log P of the compound at pH 7.4 after 24 hrs by HPLC method; format: physicochemical; conditions: pH 7.4, 24 h
[4] = tested on: Human immunodeficiency virus; experiment: Fold resistance, ratio of EC50 for rilpivirine-resistant HIV1 NL4-3 reverse transcriptase E138K/M184I double mutant to EC50 for wild type HIV1 NL4-3 reverse transcriptase
Summary of the method: (§3)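 Fold change calculated as EC50 against the resistant NL4-3 variant (E138K or E138K+M184I) divided by EC50 against wild-type NL4-3, both measured in parallel in TZM-bl cells by luciferase reporter expression.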

[5] = tested on: Human immunodeficiency virus 1; experiment: Fold resistance, ratio of EC50 for rilpivirine-resistant HIV1 NL4-3 reverse transcriptase E138K mutant to EC50 for wild type HIV1 NL4-3 reverse transcriptase; summary of the method: as §3
[6] = Inhibition of rilpivirine-resistant HIV1 NL4-3 reverse transcriptase E138K/M184I double mutant infected in human TZM-b1 cells after 2 days by bright Glo-luciferase reporter gene assay; format: cell-based; conditions: Human immunodeficiency virus 1, NL4-3, TZM-b1, 48 h
Summary of the method: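 TZM-bl cells infected with NL4-3 variant carrying E138K or E138K+M184I RT mutations; EC50 from luciferase reporter gene expression. Test compounds up to 100 ng/mL highest concentration; at least three experiments (n = 3). Run in parallel with wild-type NL4-3 and reference drug.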

[7] = Aqueous solubility of the compound in phosphate buffer at pH 7.4 after 4 hrs by HPLC-UV analysis; format: physicochemical
Summary of the method: (§4)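 Aqueous solubility measured by HPLC at pH 2.0 and at pH 7.4.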

Liver [8] = experiment: (§5) Half life in human liver S9 fractions at 1 uM measured pretreated up to 45 mins followed by NADPH addition by LC/MS/MS analysis; format: ADME, tissue-based; conditions: s9, 1 µM; summary of the method: as §2
Plasma = experiment: (§6) Half life in human plasma at 10 ug/ml by LC/MS/MS analysis; format: ADME, cell-free
TZM = experiment: (§7) Cytotoxicity against human TZM-bl cells infected with HIV1 NL4-3; format: cell-based; conditions: tzm
[9] = Aqueous solubility of the compound in 0.01 M HCl at pH 2 after 4 hrs by HPLC-UV analysis; format: physicochemical; summary of the method: as §4
[10] = Inhibition of wild-type HIV-1 3B reverse transcriptase infected in human MT4 cells assessed as reduction in virus-induced cytopathic effect after 5 days by MTT assay; format: cell-based; conditions: Human immunodeficiency virus 1, 3B, MT4, 120 h
[11] = as §1; format: ADME, microsome; conditions: liver microsomes; summary of the method: as §2
[12] = as §5; format: ADME, tissue-based; conditions: liver S9 fraction; summary of the method: as §2
[13] = as §6; format: ADME, cell-free
[14] = as §7; format: cell-based; conditions: TZM-bl cells infected with HIV1 NL4-3

half-life at 1 µM [11] [h] | half-life at 1 µM [12] [h] | half-life at 10 ug/ml [13] [h] | SMILES | EC50 [1] [nM] | t1/2 (Liver [2]) [h] | logP [3] | Ratio EC50 [4] | Ratio EC50 [5] | EC50 [6] [nM] | solubility at 4 h [7] [µg/mL] | t1/2 (Liver [8]) [h] | t1/2 (Plasma) [h] | CC50 (TZM) [nM] | solubility at 4 h [9] [µg/mL] | EC50 [10] [nM] | CC50 [14] [nM]
 |  |  | Cc1cc(/C=C/C#N)cc(C)c1Oc1cc(Nc2ccc(C#N)cc2)c(N)cc1C(=O)NCCCl | 3.29 | 1.02 | > 5 | 5.2 | 2.6 | 17.3 | 1.59 (≈ 3.27 µM) | 1.23 | 8 | > 206 | 9.53 (≈ 19.6 µM) |  | 
 |  |  | Cc1cc(/C=C/C#N)cc(C)c1Oc1cc(Nc2ccc(C#N)cc2)c(N)cc1C(=O)OCCC#N | 1.11 | 0.283 | > 5 | 4.1 | 2.4 | 4.61 | 0.36 (≈ 0.754 µM) | 0.2 | 32 | > 210 | 0.94 (≈ 1.97 µM) |  | 
 |  |  | Cc1cc(C#N)cc(C)c1Oc1nc(Nc2ccc(C#N)cc2)nc(N)c1Br [ETRAVIRINE] |  |  |  |  |  |  |  |  |  |  |  | > 1.5 | 
 |  |  | Cc1cc(/C=C/C#N)cc(C)c1Nc1ccnc(Nc2ccc(C#N)cc2)n1 [RILPIVIRINE] | 0.44 | 1.8 | > 5 |  |  | 2.38 |  | 1.7 | 92 | > 273 |  |  | 
 |  |  | Cc1cc(/C=C/C#N)cc(C)c1Oc1cc(Nc2ccc(C#N)cc2)c(N)cc1C(N)=O |  | 1.5 | 3.53 |  |  |  |  | 1.8 | 65 |  |  |  | 
 |  |  | COCCOC(=O)c1cc(N)c(Nc2ccc(C#N)cc2)cc1Oc1c(C)cc(/C=C/C#N)cc1C | 1.52 | 0.317 | > 5 | 6.3 | 2.9 | 9.54 | 0.77 (≈ 1.6 µM) | 0.158 | 62 | > 207 | 1.64 (≈ 3.4 µM) |  | 
0.233 | 0.233 | 57 | Cc1cc(/C=C/C#N)cc(C)c1Oc1cc(Nc2ccc(C#N)cc2)c(N)cc1C(=O)N1CC(F)(F)C1 | 13.4 |  | 3.58 |  |  |  | 6.59 (≈ 13.2 µM) |  |  |  | 57.6 (≈ 115 µM) |  | > 200
 |  |  | Cc1cc(/C=C/C#N)cc(C)c1Oc1cc(Nc2ccc(C#N)cc2)c(N)cc1C(=O)N1CC1 | 3.33 | 2.63 | 2.21 | 5 | 2.6 | 16.7 | 1.2 (≈ 2.67 µM) | 1.83 | 12 | > 223 | 94.2 (≈ 210 µM) |  | 
 |  |  | Cc1cc(/C=C/C#N)cc(C)c1Oc1cc(Nc2ccc(C#N)cc2)c(N)cc1C(=O)NN | 11.6 | 0.6 | 2.31 |  |  |  | 2.4 (≈ 5.47 µM) | 0.65 | 8 | > 228 | 89.6 (≈ 204 µM) |  | 
 |  |  | Cc1cc(/C=C/C#N)cc(C)c1Oc1cc(Nc2ccc(C#N)cc2)c(N)cc1C(=O)NCCCO | 24.9 |  | 3.22 |  | 0.9 |  | 1.01 (≈ 2.1 µM) |  |  | > 208 | 19.9 (≈ 41.3 µM) |  | 
